PubChem BioAssay AID720574 (Broad Institute, 2013)
“And” between values parts separate entries of the source, which are not always exact repeats. Identical values can stand only once. In all, about 96,000 compounds went through this assay and about 140 (0.15%) were called active. Shown is part of a subset that was picked to be rich in actives. A number with no mark means an inactive call.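 How the source made its calls: active means mean replicate inhibition above about 25%, with at least 55% of replicates also reaching it (limit read from the data, passing the limit was not always enough); inconclusive means only one of those two conditions met; inactive means neither condition met.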

target: Lysine-specific demethylase 4C (Homo sapiens) (UniProt Q9H3R0); assay: inhibitors of GASC-1 (KDM4C) histone demethylase, primary screen, biochemical, single concentration HTS (AID 720574); settings: GST-KDM4C 2-372, H3K9me3 peptide, LANCE TR-FRET; at 12.5 µM; hits give high values
Method in brief: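 reagent = H3K9me3 peptide substrate, Fe(II), 2-oxoglutarate | system = GST-tagged GASC-1 (JMJD2C) catalytic fragment, aa 2-372 | amount = enzyme final amount 10 nM | read-out = Fall in 671/618 emission ratio as inhibition | medium = HEPES buffer, pH 7.5, plus ascorbate | schedule = 30 min reaction, 60 min detection, RT | measured by = LANCE TR-FRET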

Chain of Lysine-specific demethylase 4C (Homo sapiens) (Q9H3R0 2-372 limits assumed): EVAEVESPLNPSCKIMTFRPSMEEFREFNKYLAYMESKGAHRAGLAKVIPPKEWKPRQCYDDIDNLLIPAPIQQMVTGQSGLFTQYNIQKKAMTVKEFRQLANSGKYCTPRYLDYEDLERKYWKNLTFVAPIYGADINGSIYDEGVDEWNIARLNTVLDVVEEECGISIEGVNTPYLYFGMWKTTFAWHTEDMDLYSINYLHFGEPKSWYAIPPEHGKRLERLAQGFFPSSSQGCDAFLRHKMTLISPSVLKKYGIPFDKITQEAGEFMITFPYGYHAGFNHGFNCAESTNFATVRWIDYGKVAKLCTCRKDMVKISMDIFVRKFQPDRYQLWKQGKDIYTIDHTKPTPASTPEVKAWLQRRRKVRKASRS

SMILES	inhibition
CC(C)(C)[S@@](=O)N1Cc2cc(C(=O)N3CCOCC3)nc(-c3cccc(-c4ccc(C#N)cc4)c3)c2[C@H]1CCO	1.6%
C[C@H](CO)N1C[C@H](C)[C@@H](CN(C)C(=O)C2CC2)Oc2cc(C#CC(C)(C)O)ccc2S1(=O)=O	-1.72%
N[C@@H]1CC[C@H](CCn2cc(C3CC3)nn2)O[C@@H]1CO	57.3% (active)
NCC[C@H]1CC[C@H](NC(=O)C2CC2)[C@@H](CO)O1	0.258%
O=C(NCC[C@H]1CC[C@H](NS(=O)(=O)c2ccccc2)[C@H](CO)O1)c1cc(Cl)cc(Cl)c1	-1.8%
C[C@@H]1CN([C@@H](C)CO)S(=O)(=O)c2ccc(C#Cc3ccc(F)cc3)cc2O[C@H]1CN(C)C(=O)NC1CCCC1	55.9% (active)
COc1ccc(S(=O)(=O)N[C@H]2CC[C@H](CCn3cc(C(C)C)nn3)O[C@@H]2CO)cc1	0.0615%
CCCC#Cc1ccc([C@@H]2[C@@H](CO)N3C(=O)CN(C(=O)Nc4ccc(F)cc4)C[C@@H]23)cc1	-0.912%
CCCC(=O)N1CCC2(CC1)CN[C@H](CO)c1[nH]c3cc(OC)ccc3c12	-0.39%
COCC(=O)N1[C@H](CO)[C@H](c2ccccc2)C12CN(C(=O)NC1CCCCC1)C2	0.705%
CCC(=O)Nc1ccc2c(c1)C(=O)N(C)[C@H]1CC[C@H](CC(=O)NCC3CCCCC3)O[C@H]1CO2	-0.841%
Cc1cccc(S(=O)(=O)N2C[C@@H]3[C@H](c4ccccc42)[C@H](CO)N3CC2CCOCC2)c1	-0.667%
O=C(Nc1ccccc1F)N1CC(=O)N2[C@H](C1)[C@@H](c1ccc(C#CC3CC3)cc1)[C@@H]2CO	1.64%
C[C@H](CO)N1C[C@H](C)[C@@H](CN(C)S(=O)(=O)c2ccccc2)Oc2ncc(C#Cc3ccccc3F)cc2C1=O	-3.49%
C[C@H]1CCCCO[C@H](CN(C)C(=O)Nc2ccc(F)cc2)[C@@H](C)CN([C@@H](C)CO)C(=O)c2cc(NC(=O)CCC(F)(F)F)ccc2O1	1.63%
C[C@H]1CCCCO[C@@H](CN(C)C(=O)Nc2cccc3ccccc23)[C@@H](C)CN([C@@H](C)CO)C(=O)c2cc(NS(=O)(=O)c3cn(C)cn3)ccc2O1	-7.92%
COCC(=O)N1CC2(C1)CN(C(=O)COC)[C@@H](CO)c1c2c2ccc(OC)cc2n1C	2.79%
O=C(C[C@H]1C=C[C@H](NC(=O)C2CCC2)[C@H](CO)O1)NCCCN1CCOCC1	1.01%
Cc1ccc(S(=O)(=O)N[C@H]2CC[C@@H](CC(=O)N3CCc4ccccc4C3)O[C@H]2CO)cc1	0.126%
C[C@H]1CN([C@@H](C)CO)C(=O)c2cccc(NC(=O)CCCCCC(=O)Nc3ccccc3N)c2O[C@@H]1CN(C)C(=O)NC1CCCCC1	0.11%
O=C(Nc1ccccc1F)N1CC(=O)N2[C@H](C1)[C@H](c1ccc(C#Cc3ccc(F)cc3)cc1)[C@@H]2CO	1.34%
COc1ccccc1C(=O)Nc1ccc2c(c1)OC[C@@H](C)NC[C@H](C)[C@@H](OC)CN(C)C2=O	-1.47%
Cc1ccccc1S(=O)(=O)N1[C@H](CO)[C@@H](c2ccc(-c3ccccc3)cc2)[C@@H]1C#N	-3.67%
CCCN1C[C@@H](C)[C@@H](OC)CN(C)C(=O)c2cc(NC(=O)c3ccccc3)ccc2OC[C@H]1C	-1.49%
Cn1cnc(CCNC(=O)C[C@@H]2CC[C@H]3[C@@H](COC[C@@H](O)CN3C(=O)Nc3ccc(Cl)cc3)O2)c1	-0.915%
CCC(=O)N1CC(=O)N2[C@H](CO)[C@@H](c3ccc(-c4ccc(C(=O)N(C)C)cc4)cc3)[C@@H]2C1	-0.23%

SMILES	inhibition
CO[C@H]1CN(C)C(=O)c2ccc(NS(=O)(=O)c3ccccc3)cc2OC[C@@H](C)N(Cc2nccs2)C[C@@H]1C	0.175%
CO[C@@H]1CN(C)C(=O)c2ccc(NC(=O)c3ccccc3F)cc2OC[C@@H](C)N(CC2CCOCC2)C[C@H]1C	2.15%
COc1cccc(-c2ccc([C@@H]3[C@@H](CO)N4C(=O)CN(C(=O)C5CCCCC5)C[C@H]34)cc2)c1	-0.874%
O=C(C1CCCC1)N1CC(=O)N2[C@@H](CO)[C@H](c3ccc(C#CC4CCCC4)cc3)[C@@H]2C1	0.0785%
O=C(c1ccncc1)N1C[C@@H]2[C@H](c3ccccc31)[C@H](CO)N2C(=O)c1ccncc1	-0.987%
O=C(C[C@@H]1C=C[C@H](NC(=O)CN2CCOCC2)[C@@H](CO)O1)NC1CCC1	-2.2%
CCCC#Cc1ccc([C@H]2[C@H](CO)N3C(=O)CN(C(=O)c4ccc(F)cc4)C[C@@H]23)cc1	0.883%
COc1ccc(-c2cnc3c(c2)C(=O)N([C@H](C)CO)C[C@@H](C)[C@H](CN(C)C(=O)Cc2ccncc2)O3)cc1	-0.262%
O=C(C[C@@H]1CC[C@H]2[C@@H](COC[C@@H](O)CN2S(=O)(=O)c2cccc(F)c2)O1)NCCCN1CCOCC1	-0.281%
C[C@@H]1CN([C@@H](C)CO)C(=O)c2cc(C#C[C@@H](C)O)cnc2O[C@H]1CN(C)CC1CCOCC1	4.17%
O=C(c1cnccn1)N1CC(=O)N2[C@H](C1)[C@@H](c1ccc(C#CC3CCCC3)cc1)[C@@H]2CO	7.28%
CS(=O)(=O)Nc1ccc2c(c1)[C@@H]1C[C@H](CC(=O)NCc3ccccn3)O[C@@H](CO)[C@@H]1O2	-0.895%
CCCN(C)C[C@H]1Oc2ncc(-c3cccnc3)cc2C(=O)N([C@@H](C)CO)C[C@@H]1C	-0.329%
CNC(=O)C[C@@H]1CC[C@@H]2[C@@H](COc3ccc(NC(=O)Nc4ccccc4OC)cc3C(=O)N2C)O1	-0.148%
C/C=C/c1ccc2c(c1)O[C@@H](CN(C)C(=O)NC1CCCC1)[C@@H](C)CN([C@H](C)CO)S2(=O)=O	0.88%
O=C(C1CCC1)N1C[C@@H]2N[C@H](C1)C2c1ccc(-c2cncnc2)cc1 (stereo partly specified)	0.917%
CC(C)NC(=O)N[C@@H]1CC[C@@H](CCNS(=O)(=O)Cc2ccccc2)O[C@@H]1CO	-0.501%
CN(C)CC(=O)Nc1ccc2c(c1)[C@H]1C[C@@H](CC(=O)NCc3ccc(Cl)cc3)O[C@@H](CO)[C@H]1O2	-0.979%
C[C@H](CO)N1C[C@H](C)[C@@H](CN(C)Cc2ccc(-c3ccccc3)cc2)Oc2ccc(NC(=O)Cn3cnnn3)cc2C1=O	-1.72%
CCNC(=O)C[C@@H]1CC[C@@H]2[C@H](COc3ccc(NS(=O)(=O)c4ccccc4C)cc3C(=O)N2C)O1	2.37%
O=C(C[C@@H]1CC[C@@H]2[C@H](COC[C@H](O)CN2Cc2cccc(-c3ccncc3)c2)O1)N1CCOCC1	-0.984%
O=C(CN1CCOCC1)N1CC(=O)N2[C@H](C1)[C@H](c1ccc(/C=C/c3ccccc3)cc1)[C@@H]2CO	0.257%
O=C(NCC[C@H]1CC[C@@H](NC(=O)C2CC2)[C@H](CO)O1)c1ccc(F)cc1	-0.983%
Cc1ccccc1S(=O)(=O)N1[C@@H]2CNC[C@H]1C2c1ccc(-c2cccnc2)cc1 (stereo partly specified)	-0.633% and -0.155%
COc1ccccc1CNC(=O)C[C@H]1C[C@@H]2c3cc(NC(=O)Nc4ccccc4F)ccc3O[C@@H]2[C@H](CO)O1	-9.36%
O=C(C[C@@H]1C=C[C@@H](NC(=O)c2cccnc2)[C@H](CO)O1)NCc1ccncn1	1.05%

SMILES	inhibition
C[C@H](CO)N1C[C@H](C)[C@H](CN(C)Cc2ccncc2)Oc2ncc(C#CCC3CCCCC3)cc2C1=O	2.4%
CO[C@@H]1CN(C)C(=O)c2cc(NC(=O)Nc3cc(F)ccc3F)ccc2OC[C@H](C)N(C(=O)c2ccccn2)C[C@@H]1C	-1.15%
CO[C@H]1CN(C)C(=O)c2ccc(NC(C)=O)cc2OC[C@H](C)N(C(=O)Cc2ccccn2)C[C@@H]1C	0.463%
C[C@H](CO)N1C[C@H](C)[C@@H](CN(C)S(=O)(=O)c2ccccc2)OCCCC[C@H](C)Oc2ccc(NC(=O)NC3CCCCC3)cc2C1=O	0.616%
CCC(=O)Nc1ccc2c(c1)C(=O)N(C)C[C@@H](OC)[C@@H](C)CN(C(=O)CN(C)C)[C@@H](C)CO2	1.55%
COc1ccc(S(=O)(=O)Nc2ccc3c(c2)C(=O)N([C@@H](C)CO)C[C@H](C)[C@@H](CN(C)C(=O)NC(C)C)OCCCC[C@H](C)O3)cc1	0.601%
CN1C(=O)c2cc(NC(=O)C3CCCC3)ccc2OC[C@@H]2O[C@@H](CC(=O)NCCc3ccncc3)CC[C@@H]21	1.45%
C[C@H]1CN([C@@H](C)CO)C(=O)c2cc(C#Cc3ccccc3F)cnc2O[C@H]1CN(C)C	28.4% (active)
O=C(C[C@@H]1CC[C@@H]2[C@H](COC[C@H](O)CN2Cc2cccc(C(F)(F)F)c2)O1)NCc1ccc(F)cc1	3.72%
COc1cccc(S(=O)(=O)N[C@@H]2C=C[C@H](CC(=O)NC3CCC3)O[C@@H]2CO)c1	-0.615%
Cc1noc(C)c1S(=O)(=O)N(C)C[C@H]1OCCCC[C@H](C)Oc2ccc(NS(=O)(=O)c3ccccc3)cc2C(=O)N([C@H](C)CO)C[C@@H]1C	-0.427%
COc1ccc(C#Cc2ccc([C@H]3[C@H]4CN(C(=O)c5ccncc5)CC(=O)N4[C@H]3CO)cc2)cc1	-3.07%
COc1ccc(S(=O)(=O)N[C@@H]2CC[C@@H](CC(=O)N3CCC(Cc4ccccc4)CC3)O[C@@H]2CO)cc1	-0.232%
CO[C@H]1CN(C)C(=O)c2cc(NS(C)(=O)=O)ccc2OC[C@@H](C)N(C(=O)NC(C)C)C[C@@H]1C	1.54%
COC(=O)C[C@H]1CC[C@H]2[C@@H](COc3ccc(NC(=O)Nc4cccc(F)c4)cc3C(=O)N2C)O1	-1.5%
CN1C(=O)c2cc(NC(=O)C3CCC3)ccc2OC[C@@H]2O[C@@H](CC(=O)NCc3ccccc3F)CC[C@@H]21	-1.68%
CO[C@@H]1CN(C)C(=O)c2ccc(NC(=O)NC(C)C)cc2OC[C@@H](C)N(Cc2ccc(-c3ccccn3)cc2)C[C@H]1C	0.434%
CO[C@H]1CN(C)C(=O)c2ccc(NC(=O)Cc3ccccc3)cc2OC[C@@H](C)N(C(C)=O)C[C@H]1C	-0.332%
O=C(C[C@@H]1C[C@H]2c3cc(NC(=O)Nc4ccccc4)ccc3O[C@H]2[C@@H](CO)O1)NC1CCCCC1	-1.66%
C[C@H](CO)N1C[C@H](C)[C@H](CN(C)C(=O)C2CC2)Oc2cc(-c3cccnc3)ccc2S1(=O)=O	0.237%
COc1cccc(-c2ccc3n(c2=O)C[C@@H]2[C@@H](CO)[C@H](C(=O)NC4CCC4)[C@H]3N2C)c1	1.02%
COCC(=O)N(C)C[C@H]1Oc2cc(C#C[C@@H](C)O)ccc2S(=O)(=O)N([C@H](C)CO)C[C@H]1C	0.918%
CN(C)C(=O)C[C@@H]1C[C@@H]2c3cc(NC(=O)NC4CCCCC4)ccc3O[C@@H]2[C@H](CO)O1	-1.19%
CO[C@H]1CN(C)C(=O)c2ccc(NC(=O)NC(C)C)cc2OC[C@@H](C)N(C(=O)CN(C)C)C[C@H]1C	0.223%
